Most compounds without a hit are left out; they make up all but 1.6% or so of the library.
p-CIP stab down: p/CIP protein destabilization; decrease of EGFP signal, % at 10 µM; 290,000 compounds, 0.01% hits; F442A p/CIP-EGFP cells, EGFP fluorescence, 16 h; Q05BA5;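 active = EGFP signal decrease of at least 30% at 10 µM or well 3 SD below plate mean, unless failing retest; inactive = the rest, including hits failing retest or dose response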
Target sequence (Q05BA5 1-1403): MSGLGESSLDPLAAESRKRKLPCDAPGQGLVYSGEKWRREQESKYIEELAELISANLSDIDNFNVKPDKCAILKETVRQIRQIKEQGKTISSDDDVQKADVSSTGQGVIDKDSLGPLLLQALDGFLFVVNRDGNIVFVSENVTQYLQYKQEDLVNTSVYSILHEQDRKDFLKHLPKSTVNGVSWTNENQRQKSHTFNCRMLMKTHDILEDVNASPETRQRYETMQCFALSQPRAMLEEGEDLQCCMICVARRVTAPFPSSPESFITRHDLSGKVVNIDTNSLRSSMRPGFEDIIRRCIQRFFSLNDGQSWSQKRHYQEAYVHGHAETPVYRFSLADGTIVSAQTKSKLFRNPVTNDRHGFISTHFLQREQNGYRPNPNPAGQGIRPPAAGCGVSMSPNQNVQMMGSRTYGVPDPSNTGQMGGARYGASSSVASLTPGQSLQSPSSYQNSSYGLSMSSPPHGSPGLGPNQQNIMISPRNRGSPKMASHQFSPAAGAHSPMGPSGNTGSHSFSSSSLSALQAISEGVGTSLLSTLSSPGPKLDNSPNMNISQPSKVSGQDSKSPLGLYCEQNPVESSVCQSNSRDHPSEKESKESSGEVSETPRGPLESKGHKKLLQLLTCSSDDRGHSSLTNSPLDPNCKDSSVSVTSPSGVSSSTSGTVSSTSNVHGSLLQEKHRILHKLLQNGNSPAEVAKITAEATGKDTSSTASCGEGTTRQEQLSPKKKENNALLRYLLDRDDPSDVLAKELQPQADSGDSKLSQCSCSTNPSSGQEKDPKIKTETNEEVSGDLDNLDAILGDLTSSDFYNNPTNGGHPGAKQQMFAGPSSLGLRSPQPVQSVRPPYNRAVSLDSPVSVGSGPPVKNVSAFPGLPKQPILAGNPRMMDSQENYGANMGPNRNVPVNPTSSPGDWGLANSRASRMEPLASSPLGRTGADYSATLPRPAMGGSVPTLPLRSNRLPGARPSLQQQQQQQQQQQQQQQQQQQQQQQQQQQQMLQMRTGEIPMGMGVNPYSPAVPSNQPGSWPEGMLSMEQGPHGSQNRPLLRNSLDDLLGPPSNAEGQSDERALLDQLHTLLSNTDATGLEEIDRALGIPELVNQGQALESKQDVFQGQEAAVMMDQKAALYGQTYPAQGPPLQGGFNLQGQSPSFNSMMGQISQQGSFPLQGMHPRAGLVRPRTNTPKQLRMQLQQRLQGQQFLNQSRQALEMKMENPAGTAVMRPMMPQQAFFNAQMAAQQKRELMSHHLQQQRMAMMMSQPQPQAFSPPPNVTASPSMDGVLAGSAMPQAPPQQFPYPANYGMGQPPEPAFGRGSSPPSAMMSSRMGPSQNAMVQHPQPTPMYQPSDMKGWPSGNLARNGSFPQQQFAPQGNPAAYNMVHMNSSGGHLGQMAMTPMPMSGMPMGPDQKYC
MT1-MMP act inh: MT1-MMP (human) activation inhibition; 360,000 compounds, 0.061% hits; HT1080 RFP-PRO-GFP cells, GFP/RFP ratio fluorescence, overnight; percent of plate control window, DMSO zero; GFP/RFP ratio change, % at 20 µM;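 active = GFP/RFP ratio change of at least 30% with cell ATP level not reduced by more than half and red fluorescence within 50% of control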
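Read-out: GFP/RFP fluorescence ratio; Test system: RFP-PRO-GFP reporter HT1080 cells; Compound dosing: single-point 20 µM compound, 1% DMSO; Times: overnight compound exposure at 37 °C.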
bovine MsrA act: bovine methionine sulfoxide reductase A activation; activation, % at 10.6 µM; purified bovine MsrA, absorbance read-out; 360,000 compounds, 0.3% hits; in the data active = activation above about 7.5%;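 note: 0% = vehicle and 100% = reference activator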
SKN-1 block: blocks SKN-1 activity in C. elegans. C. elegans VP596 Pgst-4::GFP/RFP ratio, acrylamide-induced, 24 h. inhibition, % at 21.8 µM. 360,000 compounds, 0.49% hits. AID 624304;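 active = interference check ratio from 0.5 to 1.5 plus GFP to RFP signal ratio inhibition reaching or exceeding a fixed threshold, cut at about 30% in these data, passing the limit was not always enough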
MsrA inh: inhibits bovine methionine sulfoxide reductase A; purified bovine MsrA, absorbance read-out; inhibition, % at 15.5 µM; 360,000 compounds, 0.75% hits; in the data active = inhibition above about 4.5%;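 note: 0% = vehicle wells with enzyme and 100% = reference inhibitor wells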
MsrA act confirm: confirmation of bovine methionine sulfoxide reductase A activators; shares compounds with bovine MsrA act; purified bovine MsrA, absorbance read-out; AID 602270; 1,000 compounds, 12% hits; activation, % at 10.6 µM; in the data active = activation above about 4%;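 note: enzyme coupled to thioredoxin and thioredoxin reductase with NADPH; 0% = vehicle wells and 100% = reference activator wells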
* marks the source's active call; other numbers are inactive results; · = not tested or not shown.

SMILES	p-CIP stab down	MT1-MMP act inh	bovine MsrA act	SKN-1 block	MsrA inh	MsrA act confirm
COc1ccc(C(C)(O)c2nc(-c3cccc(C(F)(F)F)c3)cs2)cc1 (stereo not drawn)	·	-1	9.8*	-4	1	2
COc1ccc(C2CC(Cn3cc(C#N)c(=O)n(C)c3=O)ON2C)cc1 (stereo not drawn)	6	1	9.3*	-6	0	-1
CCCCNc1ccc2c(c1)OC[C@H](Cc1ccccc1)NS2(=O)=O	·	·	·	·	0	·
O=C1CN(C(=O)c2ccc(Br)o2)C(c2ccccc2)c2cc(F)ccc2N1 (stereo not drawn)	-21	-17	12*	-2	0	-3
O=C(/C=C/c1ccccc1)C1=C(O)C(=O)N(CCO)C1c1ccccc1[N+](=O)[O-] (stereo not drawn)	6	-4	-2	-7	2	·
CC(C)(C)c1cc(NC(=O)c2ccco2)n(-c2ccccc2)n1	9	0	16*	-2	1	-1
Cn1c(N)c(S(=O)(=O)NCc2ccc(Cl)cc2)c(=O)n(C)c1=O	-5	-2	8.9*	1	0	-3
Cc1noc(C)c1S(=O)(=O)NC1CCN(Cc2ccccc2)CC1	-28	-3	10*	-5	-1	-1
Cc1cnc(C(=O)OCC(=O)Nc2cccc3ccccc23)cn1	·	1	13*	-2	-2	-1
Cc1ccccc1C(=O)N[C@H](C(=O)N1CCC[C@H]1C(=O)NC1CCCC1)C1CCCCC1	·	·	·	·	0	·
O=C1c2ccccc2S(=O)(=O)c2cc(C(=O)N(c3ccccn3)c3ccccn3)ccc21	-16	1	8.0*	-8	-1	3
CCCCNc1cc(=O)oc2ccccc12	10	2	-5	30*	0	·
CC(C)c1ccc(/C=N/NC(=O)c2ccccc2Cl)cc1	-1	5	13*	-6	1	-4
Brc1ccc(Nc2nc3ccccc3n3nnnc23)cc1	-12	·	·	·	·	·
Cc1nc2ccccn2c1-c1ccnc(=S)[nH]1	4	-1	8.8*	0	3	0
COc1ccc(C(=O)c2[nH]c(N)c(C(=O)c3c[nH]c4ccccc34)c2-c2ccc(OC)cc2)cc1	·	·	·	·	0	·
O=C(Nc1cccc([N+](=O)[O-])c1)c1ccc([N+](=O)[O-])o1	·	14	9.8*	6	2	5.7*
c1ccc(CC(Nc2cccnc2)c2ccccc2)cc1 (stereo not drawn)	·	·	·	·	1	·
Cc1ccccc1C(=O)N[C@H](C(=O)N1CCC[C@H]1C(=O)NC1CCCC1)c1ccccc1	·	·	·	·	3	·
CCCCCC(=O)NNC(=S)NC(=O)c1ccccc1[N+](=O)[O-]	-16	6	-3	10	-1	·
OC12CCCCC1C(c1ccc3c(c1)OCO3)N(Cc1cccc(F)c1)CC2 (stereo not drawn)	-12	-1	-1	-10	0	·
CCC(=O)NC1=C(NC(C)c2ccccc2)C(=O)c2ccccc2C1=O (stereo not drawn)	2	1	11*	1	0	-1
COC1C(O)CCC2(CO2)C1C1(C)OC1CC=C(C)C (stereo not drawn)	·	·	·	·	0	·
COc1cc(NC(=O)c2cccs2)c(C(=O)OCC(=O)NC(=O)NCc2ccccc2)cc1OC	-14	13	7.9*	-3	2	-3
COc1ccc(C(CNC(=O)c2cccc(N(C)C)c2)N2CCCC2)cc1 (stereo not drawn)	-4	-1	9.0*	3	2	0
SMILES	p-CIP stab down	MT1-MMP act inh	bovine MsrA act	SKN-1 block	MsrA inh	MsrA act confirm
O=C(/C=C/C=C/c1ccccc1)CC1(O)C(=O)N(CCc2ccccc2)c2ccccc21 (stereo not drawn)	-4	0	-4	-4	2	·
Cc1c(C(=O)Nc2nccs2)oc2ccc(F)cc12	·	-5	-3	17	1	·
COc1cccc(C(c2sc3ncnn3c2O)N2CC(C)OC(C)C2)c1 (stereo not drawn)	-11	-2	8.1*	35*	1	-3
COc1ccc(C2Nc3ccccc3C(=O)N2Cc2ccco2)cc1CN1C(=O)c2ccccc2C1=O (stereo not drawn)	-7	0	-3	4	0	·
O=C(COc1ccccc1)Nc1ccc([N+](=O)[O-])cc1	0	-4	20*	-1	2	2
CC(=O)Nc1ccc(NC(=O)CCC(=O)OCC(=O)c2cccc([N+](=O)[O-])c2)cc1	10	1	-3	-8	-1	·
CCOC(=O)c1ccc(NC(=O)OC[C@@H]2CSCCS(=O)(=O)N2)cc1	·	·	·	·	1	·
COCCN(C)C(=O)CC1C(=O)NCCN1CC(c1ccccc1)c1ccccc1 (stereo not drawn)	-8	-4	11*	5	0	-3
Cc1ccc(S(=O)(=O)NC2c3cccc4cccc(c34)C2Sc2nncn2C)cc1 (stereo not drawn)	-8	-7	15*	2	0	0
COC(=O)CCN(Cc1ccc(OC)cc1OC)S(=O)(=O)c1ccccc1Br	·	·	·	·	0	·
O=C(O)c1cccc2[nH]c(C(F)(F)F)nc12	-1	3	0	-20	0	·
COC(=O)[C@]12C[C@H](CC(=O)N3CCSCC3)C(=O)N(Cc3ccc4c(c3)OCO4)C1=C[C@H](COCc1ccccc1)O[C@@H]2C	·	·	·	·	-1	·
CC1Cc2ccccc2N1C(=O)COC(=O)c1cccc(Br)c1 (stereo not drawn)	·	3	24*	27	1	-2
O=C(CCCN=C1NS(=O)(=O)c2ccccc21)OCc1ccccc1	·	0	8.8*	19	-1	-2
COC(=O)c1ccc(OCCOc2ccccc2)cc1	-14	0	-3	-8	0	·
CCc1cc2c(nc1CC)CCCN2S(=O)(=O)c1ccc(C(F)(F)F)cc1	·	·	·	·	0	·
O=C(c1ccc(F)cc1)N1CCN(c2ccccn2)CC1	6	3	-1	11	1	·
CCOc1ccc(S(=O)(=O)N2CCCC(C(=O)NCc3cccnc3)C2)cc1 (stereo not drawn)	0	-1	8.9*	13	-1	-2
O=C(COC(=O)c1ccc([N+](=O)[O-])s1)NCc1ccccc1	-7	0	8.4*	10	0	2
Nc1nc2c(ncn2[C@@H]2O[C@H](C(=O)N[C@H](Cc3ccccc3)C(=O)NCc3ccc4c(c3)OCO4)[C@@H](O)[C@H]2O)c(=O)[nH]1	·	·	·	·	1	·
Cc1ccc(-n2sc3ccccc3c2=O)cc1	12	4	13*	-3	0	2
Nc1c2ccccc2nc2ccccc12	-3	4	-3	7	0	·
O=C(NNC1=Nc2ccccc2SC1)c1ccc(F)cc1	-12	3	7.7*	4	-2	-2
c1csc(Cn2nnnc2CN2CCN(c3nc4ccccc4s3)CC2)c1	-20	4	-4	36*	0	·
CCOC(=O)Cc1csc2nc(-c3ccccc3)cn12	·	·	·	·	0	·
Cn1c(N)c(S(=O)(=O)NCc2ccccc2)c(=O)n(C)c1=O	·	-1	-4	6	0	·
Cc1cc(NC(=O)Cc2cn(C)c3ccccc23)ccc1Oc1cccnc1	·	·	·	·	1	·

Screening data deposited in PubChem by several laboratories.
